The sample as a whole holds a higher share of hits than the screen did.
Diaphorase inh: inhibits diaphorase or chemically oxidizes, flagging diaphorase assay artifacts | inhibition, % at 20 µM | diaphorase resazurin-to-resorufin fluorescence, NADH, 16 min; bacterial (C. kluyveri) enzyme, not human | actives 0.69% (n = 190,000);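 active = primary screen inhibition at 20 µM above a set limit, cut at about 50% in these data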;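 note: plate controls were DMSO with full reaction for no effect and wells lacking NADH for full effect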
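Test system: Clostridium kluyveri diaphorase enzyme / Quantity: diaphorase at 0.14 U/mL in enzyme working solution / Incubation: 16-min room-temperature incubation before reading / Benchmarks: NADH-free wells as positive control, DMSO-only neutral wells / Signal: resorufin fluorescence 544/590 nm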
G6PDH CS: L. mesenteroides G6PDH inhibition counter-screen. actives 0.12% (n = 200,000). inhibition, % at 5 µM. Purified L. mesenteroides G6PDH, diaphorase/resazurin coupled fluorescence, 45 min
PfG6PD inh: PfG6PD (Plasmodium falciparum) enzyme inhibition | AID 504690 | inhibition, % at 20 µM | PfGluPho enzyme, NADPH resazurin-diaphorase fluorescence | actives 0.78% (n = 350,000);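 active = inhibition reaching at least a set limit at 20 µM in the primary screen, cut at about 59% in these data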;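 note: 0% = DMSO wells with substrate and 100% = DMSO wells lacking glucose-6-phosphate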
Redox H2O2 prof: compounds producing H2O2 with reducing agent – biochemical, NIH compound library profiling, artefact control for MLSCN library redox annotation, primary screen; activation, % at 10 µM; AID 878; DTT-dependent redox cycling H2O2, phenol red/HRP absorbance; 100% = 100 µM peroxide control, 0% = buffer; actives 0.03% (n = 200,000);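 active = activation of at least 50% relative to the plate's high and low controls in the primary single-dose screen; inactive = activation below 50%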;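 note: compound incubated with DTT at 0.8 mM final as the reducing agent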
L major viab: reduces viability of Leishmania major promastigotes; resazurin fluorescence viability; inhibition, % at 10 µM; actives 9% (n = 200,000); AID 1063;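 note: promastigotes grown with compound for 44 hours at 28 °C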
Diaph act CS: counter-screen for diaphorase-based assays: diaphorase activators and chemical reducers; Diaphorase/resazurin coupled assay, resorufin fluorescence, 16 min; active compounds read high; 1 = vehicle wells, 0 = NADH-free wells; activation factor at 20 µM; actives 0.005% (n = 190,000);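 active = diaphorase activity raised at least twofold by the compound at 20 µM; inactive = activation factor below 2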
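Test system: Clostridium kluyveri diaphorase, purified enzyme; input: enzyme 0.07 U/mL final; buffer or medium: 50 mM HEPES pH 7.4 with 4.542 mM MgCl2, 0.005% Tween 20; also added: 0.114 mM NADH and 0.1 mM resazurin, final amounts; schedule: 16 min enzyme reaction, ambient temperature; technique: fluorescence of resorufin, 544 nm excitation, 590 nm emission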
The depositor's hits bear a star; . = no result shown. Cut-off read from the data, not from the text of the source, unless noted: active = inhibition above about 50%; inactive = the rest.

SMILES | Diaphorase inh | G6PDH CS | PfG6PD inh | Redox H2O2 prof | L major viab | Diaph act CS
Cc1cc(C(=O)CCC(=O)N(C)CC(=O)Nc2ccc(OC(F)(F)F)cc2)c(C)s1 | . | . | 10 | . | . | .
Cc1cc(C)c(C#N)c(SCC(=O)Nc2c(C)n(C)n(-c3ccccc3)c2=O)n1 | . | . | 1 | . | . | .
Cc1cc(Br)ccc1OCCCCN1CCC(C)CC1 | 17 | -2 | -6 | 0 | 100* | 0.8
Cc1cc(C)nc(NC(N)=NCCc2c[nH]c3ccccc23)n1 | 2 | 11 | 21 | 0 | 78* | 1
COc1ccccc1CCNC(=O)C(=O)NCC1OCCCN1S(=O)(=O)c1ccc(F)cc1C (stereo not given) | . | . | -3 | . | . | .
CCCn1c(C)cc(/C=C(\C#N)C(=O)OCC(=O)Nc2cccc(OC)c2)c1C | 7 | 7 | -4 | 0 | 61* | 0.9
S=C(Nc1ccc(Cl)cc1)N(CCCN1CCOCC1)Cc1ccco1 | 0 | -1 | -2 | 0 | 96* | 1
Nc1cc(Cl)ccc1C(=O)OCC(=O)NCc1cccs1 | . | . | 8 | . | . | .
CC(=O)c1ccc(OCC(O)CN2CCN(CC(O)COc3ccc(C(C)=O)cc3)CC2)cc1 (stereo not given) | -3 | 4 | -17 | 1 | -8 | 1
Cc1ccc2cccc(Oc3nnnn3-c3ccccc3)c2n1 | 8 | 2 | 36 | 0 | 8 | 0.9
Cc1ccc(S(=O)(=O)/C(C#N)=C/c2c(N3CCN(C)CC3)nc3c(C)cccn3c2=O)cc1 | 5 | 7 | 1 | 0 | 0 | 1
CCCc1nc2ccccc2c(=O)n1CC(=O)c1ccc(F)cc1 | . | . | -5 | . | . | .
NC(=O)c1ccsc1NC(=O)COC(=O)c1cc(Cl)ccc1O | . | . | -8 | . | . | .
CC(SCc1ccccc1)C(=O)Nc1ccc2c(c1)OCO2 (stereo not given) | 13 | 0 | 5 | 0 | 3 | 0.9
CCCN1C(=O)/C(=C/c2nc3ccccc3c(=O)[nH]2)c2ccccc21 | 22 | 6 | -1 | -1 | 100* | 0.8
O=C(Nc1ccc(Br)cc1)c1ccc2c(c1)OCO2 | . | . | 5 | . | . | .
Cc1ccc(N(CCC#N)C(=O)CSc2nnc3ccccn23)cc1 | . | . | -5 | . | . | .
Cc1ccc(/C=C2/NC(=O)N(Cc3ccccc3)C2=O)s1 | 0 | 4 | 7 | -3 | 73* | 1
COc1cc2c(cc1OC)CN(Cc1cc(=O)oc3cc(C)c(Cl)cc13)CC2 | 12 | -3 | -8 | . | 60* | 0.9
O=c1c(Cl)c(Cl)cnn1Cc1ccccc1Cl | 11 | 15 | 11 | 0 | 76* | 0.9
COc1ccc(OCCC(=O)NCC23CC4CC(CC(C4)C2)C3)cc1 | -3 | -2 | -10 | 0 | 97* | 1
CC(=O)N(c1ccccc1C)C1CCCC1 | 16 | 9 | -1 | 0 | -2 | 0.8
COc1cc(/C=N/N=C(/N)c2nonc2N)cc(Br)c1OCc1ccccc1C | 4 | 0 | 2 | 1 | 75* | 1
COc1cc(N(C(=O)Cc2cccs2)C(C(=O)NC2CCCCC2)c2ccc(C)cc2)ccc1-n1cnnn1 (stereo not given) | -1 | 0 | -4 | 0 | 63* | 1
C#CC(C)OCC1CNC(=S)O1 (stereo not given) | . | . | 21 | . | . | .
SMILES | Diaphorase inh | G6PDH CS | PfG6PD inh | Redox H2O2 prof | L major viab | Diaph act CS
O=C(N/N=C\c1ccccc1)c1sccc1-n1cccc1 | 4 | 10 | 45 | -7 | 4 | 1
S=C(Nc1ccc2c(c1)OCO2)NC1CCN(Cc2ccccc2)CC1 | 25 | -1 | 10 | 0 | 97* | 0.8
Cc1ccc2c(c1)Oc1ccc(NC(=O)CCl)cc1C(=O)N2 | 6 | 4 | -15 | 5 | 98* | 0.9
Cc1ccc(S(=O)(=O)N2[C@@H](c3cccc(Cl)c3)C(C(=O)O)=CC[C@H]2c2cccs2)cc1 | . | . | -9 | . | . | .
O=C(CSc1nccc(=O)[nH]1)Nc1ccc2ccccc2c1 | . | . | -5 | . | . | .
O=C(OC1CCCCC1)c1ccc(NC(=O)c2ccco2)cc1 | 19 | -7 | -12 | 1 | 75* | 0.8
